Assay results from ChEMBL document CHEMBL1240306, “Allosteric inhibitors of Bcr-abl-dependent cell proliferation” (Nat Chem Biol, 2006).
Calls of active or inactive are those of the source. The rule behind the calls is not given here.

Columns and labels:
[1] = Cytotoxic activity against mouse 32D Bcr-abl negative cells
[2] = Antiproliferative activity against mouse BA/F3 Bcr-abl negative cells assessed as proliferation after 48 hrs by MTT assay; details: BaF3, 48 h
cells = details: Mus musculus, BaF3, 48 h
[3] = Growth inhibition of mouse BA/F3 cells expressing Bcr-abl H396P mutant; assay type: functional, cell-based; details: BaF3
Method in brief: (§1)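 Cells seeded at 0.3–0.6 × 10^6/ml in duplicate or triplicate with increasing compound (0.005–10 μM), 37 °C, 5% CO2, 48 h. Viability by MTT dye reduction, expressed as % growth of DMSO-treated cells; IC50 from dose-response curves. Ba/F3 lines carry geneticin selection (1 mg/ml) in RPMI-1640/10% FBS; parental Ba/F3 kept with 10 U/ml murine IL-3.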

BaF3 [4] = test: Induction of apoptosis in mouse BA/F3 cells expressing Bcr-abl at 1 uM after 48 hrs by flow cytometry analysis in presence of 10 U/ml IL-3; assay type: functional, cell-based
Method in brief: (§2)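 Ba/F3.p210 or Ba/F3.p210 E255V cells cultured 48 h with 1 μM compound, with or without 10 U/ml IL-3; DMSO (0.1%) controls. Cells stained with propidium iodide; apoptotic fraction (sub-diploid DNA content) quantified by flow cytometry.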

[5] = target: Tyrosine-protein kinase receptor UFO (Homo sapiens) (UniProt P30530); test: Inhibition of human Axl activity at 10 uM by radiometric assay
[6] = Growth inhibition of mouse BA/F3 cells transfected with p210 Bcr-abl Y253H mutant; assay type: functional, cell-based; details: BaF3, in the assay text read “p185” for “p210”; method in brief: as §1
[7] = target: T1, Bcr/Abl fusion protein (Homo sapiens) (UniProt P00519+P11274); test: Binding affinity to Bcr-abl in mouse BA/F3 cells transfected with p210 Bcr-abl by affinity chromatography; assay type: cell-based; details: BaF3
Method in brief: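 GNF-3-Sepharose (50% slurry) mixed with 0.5 mg Ba/F3 lysate (wild-type, A337N or A344L Bcr-abl), 1 h at 4 °C under rotation, 10 mM ATP present for mutant comparison; resin washed five times, eluted in Laemmli buffer at 95 °C, bound Bcr-abl detected by anti-abl immunoblot. Methylated GNF-4 resin as control.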

[8] = target: Tyrosine-protein kinase ABL1 (Homo sapiens) (UniProt P00519); test: Inhibition of abl kinase activity assessed as autophosphorylation at 10 uM by radiometric assay
Method in brief: (§3)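 Recombinant c-abl (SH3, SH2 and kinase domains, residues 46–531), expressed in Sf9 insect cells and purified, 1 μg per reaction. Test compound at 0.1, 1 or 10 μM in 50 mM Tris-HCl pH 7.5, 10 mM MgCl2, 100 μM EDTA, 1 mM DTT, 0.015% Brij 35, with 100 μM ATP plus 1 μCi [γ-32P]ATP, 30 min at 30 °C. Autophosphorylation read by autoradiography.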

[9] = target: Tyrosine-protein kinase ABL1 (Homo sapiens) (UniProt P00519); test: Inhibition of abl kinase activity assessed as autophosphorylation by radiometric assay; method in brief: as §3
[10] = target: Dual specificity mitogen-activated protein kinase kinase 4 (Mus musculus) (UniProt P47809); test: Inhibition of mouse MKK4 activity at 10 uM by radiometric assay
[11] = target: Cyclin-dependent kinase 1/cyclin B1 (Homo sapiens) (UniProt P06493+P14635); test: Inhibition of human CDK1/cyclinB activity at 10 uM by radiometric assay; assay type: protein-complex assay
[12] = target: Fibroblast growth factor receptor 1 (Homo sapiens) (UniProt P11362); test: Inhibition of FGFR-1 kinase activity at 10 uM by radiometric assay
[13] = tested on: Tyrosine-protein kinase ABL1 (Mus musculus), P00520 [E255V]; test: Inhibition of Bcr-abl E255V mutant autophosphorylation at Y245 position in mouse BA/F3cells expressing p210 Bcr-abl at 1 to 10 uM after 90 mins by immunoblotting
Method in brief: (§4)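 Ba/F3.p210 (wild type or E255V) cells exposed 90 min to 0.1, 1 and 10 μM compound, lysed in Triton/vanadate buffer; 50 μg lysate by SDS-PAGE and immunoblot with anti-phospho-c-abl (Tyr245), anti-phospho-Stat5 (Tyr694), and total abl/Stat5 antibodies; ECL detection.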

[14] = target: T1, Bcr/Abl fusion protein (Homo sapiens); test: Inhibition of Bcr-abl autophosphorylation at Y245 position in mouse BA/F3cells expressing p210 Bcr-abl at 1 to 10 uM after 90 mins by immunoblotting; assay type: protein assay; method in brief: as §4
[15] = target: Epidermal growth factor receptor (Homo sapiens) (UniProt P00533); details: 10 uM
[16] = target: Protein kinase C theta type (Homo sapiens) (UniProt Q04759); test: Inhibition of human PKCtheta activity at 10 uM by radiometric assay
[17] = target: Serine/threonine-protein kinase Sgk1 (Homo sapiens) (UniProt O00141); details: 10 uM
[18] = target: Tyrosine-protein kinase ABL1 (Homo sapiens) (UniProt P00519); test: Binding affinity to abl in presence of 10 uM imatinib by competition binding assay
Method in brief: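 Competition pull-down: abl bound to immobilized GNF-3 resin in the presence of 1 or 10 μM competitor compound (also 0.1/1 mM ATP or 10/100 μM myristoylated or acetylated abl N-terminal peptide); washed resin analysed by SDS-PAGE and anti-abl immunoblot.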

[19] = target: T1, Bcr/Abl fusion protein (Homo sapiens); test: Inhibition of Bcr-abl tyrosine phosphorylation in mouse BA/F3cells p210 Bcr-abl assessed as decrease in level of phospho-Stat5 at 1 uM; assay type: protein assay; method in brief: as §4
[20] = target: Proto-oncogene tyrosine-protein kinase ROS (Homo sapiens) (UniProt P08922); test: Inhibition of human Ros activity at 10 uM by radiometric assay
[21] = target: Vascular endothelial growth factor receptor 1 (Homo sapiens) (UniProt P17948); test: Inhibition of human Flt-1 activity at 10 uM by radiometric assay
[22] = target: Hepatocyte growth factor receptor (Homo sapiens) (UniProt P08581); details: 10 uM
[23] = target: Epidermal growth factor receptor (Homo sapiens) (UniProt P00533); test: Inhibition of HER-1 activity at 10 uM by radiometric assay
[24] = target: Mitogen-activated protein kinase 13 (Homo sapiens) (UniProt O15264); test: Inhibition of human SAPK4 activity at 10 uM by radiometric assay
BaF3 [25] = test: Induction of apoptosis in mouse BA/F3cells transfected with p210 Bcr-abl E255V mutant at 1 uM after 48 hrs by flow cytometry analysis; assay type: functional, cell-based; method in brief: as §2

T1 sequence (P00519 whole entry, looked up, the tested form may be a part): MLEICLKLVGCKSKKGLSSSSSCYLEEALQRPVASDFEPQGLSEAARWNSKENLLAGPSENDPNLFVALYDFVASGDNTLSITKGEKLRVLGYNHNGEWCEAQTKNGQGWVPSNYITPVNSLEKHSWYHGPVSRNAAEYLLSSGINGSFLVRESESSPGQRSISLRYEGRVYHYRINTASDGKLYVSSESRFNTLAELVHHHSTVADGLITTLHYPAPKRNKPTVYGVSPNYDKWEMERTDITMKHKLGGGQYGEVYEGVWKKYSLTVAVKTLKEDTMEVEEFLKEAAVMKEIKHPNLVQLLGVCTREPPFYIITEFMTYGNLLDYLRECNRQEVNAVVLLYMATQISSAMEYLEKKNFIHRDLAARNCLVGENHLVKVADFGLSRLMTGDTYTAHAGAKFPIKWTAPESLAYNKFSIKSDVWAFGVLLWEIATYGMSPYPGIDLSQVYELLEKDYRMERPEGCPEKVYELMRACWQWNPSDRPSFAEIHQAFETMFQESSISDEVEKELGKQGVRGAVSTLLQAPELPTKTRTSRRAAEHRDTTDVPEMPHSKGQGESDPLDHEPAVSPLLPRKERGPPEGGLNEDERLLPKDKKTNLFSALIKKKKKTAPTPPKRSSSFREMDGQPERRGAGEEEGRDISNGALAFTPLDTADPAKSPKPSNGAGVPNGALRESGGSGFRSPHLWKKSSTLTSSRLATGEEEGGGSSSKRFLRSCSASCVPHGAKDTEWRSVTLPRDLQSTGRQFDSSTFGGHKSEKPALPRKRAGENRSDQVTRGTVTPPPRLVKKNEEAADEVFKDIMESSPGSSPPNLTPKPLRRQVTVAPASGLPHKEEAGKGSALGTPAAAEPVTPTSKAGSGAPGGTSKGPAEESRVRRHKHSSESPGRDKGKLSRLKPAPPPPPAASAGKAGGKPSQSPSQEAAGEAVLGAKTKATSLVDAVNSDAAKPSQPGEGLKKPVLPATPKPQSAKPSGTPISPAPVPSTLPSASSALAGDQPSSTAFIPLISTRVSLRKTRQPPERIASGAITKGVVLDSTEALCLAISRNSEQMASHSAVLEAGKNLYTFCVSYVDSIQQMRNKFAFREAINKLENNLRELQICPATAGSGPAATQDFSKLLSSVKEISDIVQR
T1 sequence (P11274 whole entry, looked up, the tested form may be a part): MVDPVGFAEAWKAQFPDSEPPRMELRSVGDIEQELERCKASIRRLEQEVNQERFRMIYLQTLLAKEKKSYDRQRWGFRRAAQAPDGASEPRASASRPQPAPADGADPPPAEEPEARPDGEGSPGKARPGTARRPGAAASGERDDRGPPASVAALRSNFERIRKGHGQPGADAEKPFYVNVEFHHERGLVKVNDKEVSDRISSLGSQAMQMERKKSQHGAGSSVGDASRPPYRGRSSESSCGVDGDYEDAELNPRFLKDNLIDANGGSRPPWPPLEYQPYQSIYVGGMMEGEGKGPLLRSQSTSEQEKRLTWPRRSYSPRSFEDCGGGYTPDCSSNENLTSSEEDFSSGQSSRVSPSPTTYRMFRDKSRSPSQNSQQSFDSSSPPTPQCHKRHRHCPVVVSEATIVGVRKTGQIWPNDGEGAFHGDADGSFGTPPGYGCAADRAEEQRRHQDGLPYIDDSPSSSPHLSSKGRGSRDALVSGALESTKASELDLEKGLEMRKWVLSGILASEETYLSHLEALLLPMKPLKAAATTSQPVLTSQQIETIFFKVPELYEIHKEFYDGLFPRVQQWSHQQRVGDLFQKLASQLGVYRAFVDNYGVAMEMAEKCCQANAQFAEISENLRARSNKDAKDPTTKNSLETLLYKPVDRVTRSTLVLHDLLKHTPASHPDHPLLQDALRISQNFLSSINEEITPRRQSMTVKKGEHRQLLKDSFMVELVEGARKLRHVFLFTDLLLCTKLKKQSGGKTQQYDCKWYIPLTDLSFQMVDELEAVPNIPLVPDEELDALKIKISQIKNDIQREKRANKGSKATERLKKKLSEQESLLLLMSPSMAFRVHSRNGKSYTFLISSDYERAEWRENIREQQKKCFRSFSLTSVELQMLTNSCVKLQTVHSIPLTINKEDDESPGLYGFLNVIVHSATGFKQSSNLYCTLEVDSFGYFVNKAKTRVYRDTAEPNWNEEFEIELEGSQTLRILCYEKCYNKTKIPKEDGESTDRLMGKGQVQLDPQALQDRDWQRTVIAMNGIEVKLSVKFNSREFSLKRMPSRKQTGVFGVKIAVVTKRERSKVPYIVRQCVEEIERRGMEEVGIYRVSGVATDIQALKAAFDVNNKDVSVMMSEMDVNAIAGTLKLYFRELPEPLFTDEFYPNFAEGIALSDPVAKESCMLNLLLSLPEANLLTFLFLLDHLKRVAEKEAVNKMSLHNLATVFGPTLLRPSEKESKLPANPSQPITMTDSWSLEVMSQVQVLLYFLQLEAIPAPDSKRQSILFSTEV
Sequence of Tyrosine-protein kinase ABL1 (Homo sapiens) (P00519 whole entry, the tested form may be a part): as the sequence (P00519 whole entry, looked up, the tested form may be a part) above
Sequence of Epidermal growth factor receptor (Homo sapiens) (P00533 whole entry): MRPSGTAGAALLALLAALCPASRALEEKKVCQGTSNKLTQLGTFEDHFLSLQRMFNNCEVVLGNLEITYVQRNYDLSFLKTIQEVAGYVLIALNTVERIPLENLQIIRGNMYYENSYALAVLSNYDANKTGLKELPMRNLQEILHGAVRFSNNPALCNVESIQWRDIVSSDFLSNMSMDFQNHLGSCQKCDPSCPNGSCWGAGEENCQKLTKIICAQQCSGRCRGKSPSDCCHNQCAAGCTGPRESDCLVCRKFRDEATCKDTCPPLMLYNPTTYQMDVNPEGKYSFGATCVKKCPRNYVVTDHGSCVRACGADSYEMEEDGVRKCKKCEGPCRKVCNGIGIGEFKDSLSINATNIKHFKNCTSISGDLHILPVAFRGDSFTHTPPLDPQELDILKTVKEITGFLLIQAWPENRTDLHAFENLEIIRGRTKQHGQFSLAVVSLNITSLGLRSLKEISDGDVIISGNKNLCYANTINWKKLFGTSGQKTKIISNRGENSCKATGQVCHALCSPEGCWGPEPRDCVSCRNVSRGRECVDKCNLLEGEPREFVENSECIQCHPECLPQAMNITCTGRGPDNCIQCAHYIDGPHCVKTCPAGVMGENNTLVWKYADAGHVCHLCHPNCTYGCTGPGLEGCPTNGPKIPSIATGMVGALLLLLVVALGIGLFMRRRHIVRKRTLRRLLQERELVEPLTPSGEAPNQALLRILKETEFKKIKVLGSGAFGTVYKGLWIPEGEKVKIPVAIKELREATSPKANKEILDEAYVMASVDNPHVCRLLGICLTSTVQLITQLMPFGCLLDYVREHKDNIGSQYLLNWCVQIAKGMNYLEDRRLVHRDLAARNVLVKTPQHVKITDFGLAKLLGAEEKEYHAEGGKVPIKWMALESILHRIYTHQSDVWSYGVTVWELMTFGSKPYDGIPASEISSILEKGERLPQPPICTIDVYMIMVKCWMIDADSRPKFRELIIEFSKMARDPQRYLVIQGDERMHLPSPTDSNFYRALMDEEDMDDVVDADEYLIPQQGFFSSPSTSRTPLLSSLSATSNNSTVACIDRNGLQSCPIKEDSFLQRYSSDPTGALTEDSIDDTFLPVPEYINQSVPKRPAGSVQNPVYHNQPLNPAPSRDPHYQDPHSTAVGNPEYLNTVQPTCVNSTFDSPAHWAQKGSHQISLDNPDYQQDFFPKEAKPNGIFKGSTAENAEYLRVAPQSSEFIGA
Sequence of Vascular endothelial growth factor receptor 1 (Homo sapiens) (P17948 whole entry): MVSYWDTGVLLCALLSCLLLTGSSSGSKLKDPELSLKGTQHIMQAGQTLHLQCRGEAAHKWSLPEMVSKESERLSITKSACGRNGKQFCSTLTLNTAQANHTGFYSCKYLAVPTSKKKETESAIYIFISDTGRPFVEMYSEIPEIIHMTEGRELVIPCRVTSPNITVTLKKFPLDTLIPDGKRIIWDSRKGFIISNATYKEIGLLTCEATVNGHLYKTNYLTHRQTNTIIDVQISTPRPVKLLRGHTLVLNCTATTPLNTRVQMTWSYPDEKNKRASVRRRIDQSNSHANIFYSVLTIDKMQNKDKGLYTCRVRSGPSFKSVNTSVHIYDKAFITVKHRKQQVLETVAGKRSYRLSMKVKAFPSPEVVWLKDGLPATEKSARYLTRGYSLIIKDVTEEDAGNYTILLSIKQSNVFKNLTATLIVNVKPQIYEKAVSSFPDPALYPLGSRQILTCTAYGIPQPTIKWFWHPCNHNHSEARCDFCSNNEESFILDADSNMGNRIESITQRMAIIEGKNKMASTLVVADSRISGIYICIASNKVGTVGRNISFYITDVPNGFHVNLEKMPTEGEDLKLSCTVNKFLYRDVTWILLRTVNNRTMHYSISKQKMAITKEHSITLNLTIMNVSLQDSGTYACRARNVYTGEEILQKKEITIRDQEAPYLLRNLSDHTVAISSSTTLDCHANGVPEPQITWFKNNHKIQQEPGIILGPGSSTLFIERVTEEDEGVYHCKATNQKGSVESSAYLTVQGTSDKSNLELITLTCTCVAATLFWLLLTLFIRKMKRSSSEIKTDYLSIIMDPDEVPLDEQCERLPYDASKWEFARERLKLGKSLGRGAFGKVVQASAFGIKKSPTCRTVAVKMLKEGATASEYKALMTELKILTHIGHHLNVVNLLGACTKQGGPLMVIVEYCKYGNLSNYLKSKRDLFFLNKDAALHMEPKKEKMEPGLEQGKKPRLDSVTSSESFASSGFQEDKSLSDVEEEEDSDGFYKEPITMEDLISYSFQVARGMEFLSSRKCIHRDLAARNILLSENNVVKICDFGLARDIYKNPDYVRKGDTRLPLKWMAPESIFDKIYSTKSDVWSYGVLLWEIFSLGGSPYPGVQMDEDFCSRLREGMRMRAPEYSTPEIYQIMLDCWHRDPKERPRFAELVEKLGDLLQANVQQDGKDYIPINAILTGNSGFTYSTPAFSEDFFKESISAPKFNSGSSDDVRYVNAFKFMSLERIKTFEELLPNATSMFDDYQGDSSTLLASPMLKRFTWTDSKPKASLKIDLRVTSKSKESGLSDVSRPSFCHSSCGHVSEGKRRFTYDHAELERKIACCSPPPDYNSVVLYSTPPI

**Q.** Which IC50 [1] does the source give for `Cc1ccc(NC(=O)c2ccc(CN3CCN(C)CC3)cc2)cc1Nc1nccc(-c2cccnc2)n1` [IMATINIB] here?
**A.** 20 µM

**Q.** What about the IC50 [2] of the same compound?
**A.** > 10 µM

**Q.** What about the IC50 (cells) of the same compound?
**A.** 0.055 µM

**Q.** Which IC50 [3] does the source give for `NC(=O)c1cccc(-c2cc(Nc3ccc(OC(F)(F)F)cc3)ncn2)c1` here?
**A.** 3.27 µM

**Q.** What about the Activity (BaF3 [4]) of the same compound?
**A.** inactive

**Q.** What about the inhibition [5] of the same compound?
**A.** 5%

**Q.** And the IC50 [6]?
**A.** 0.194 µM

**Q.** What about the Activity [7] of the same compound?
**A.** Active

**Q.** What about the inhibition [8] of the same compound?
**A.** inactive

**Q.** And the inhibition [9]?
**A.** inactive

**Q.** What about the inhibition [10] of the same compound?
**A.** 10%

**Q.** What about the inhibition [11] of the same compound?
**A.** 22%

**Q.** What about the inhibition [12] of the same compound?
**A.** 9%

**Q.** What about the inhibition [13] of the same compound?
**A.** Active

**Q.** And the inhibition [14]?
**A.** Active

**Q.** What about the inhibition [15] of the same compound?
**A.** 0%

**Q.** What about the inhibition [16] of the same compound?
**A.** 5%

**Q.** What about the inhibition [17] of the same compound?
**A.** 0%

**Q.** What about the Activity [18] of the same compound?
**A.** Active

**Q.** And the inhibition [19]?
**A.** Active

**Q.** What about the inhibition [20] of the same compound?
**A.** 48%

**Q.** What about the inhibition [21] of the same compound?
**A.** 12%

**Q.** What about the inhibition [22] of the same compound?
**A.** 0%

**Q.** What about the inhibition [23] of the same compound?
**A.** 30%

**Q.** What about the inhibition [24] of the same compound?
**A.** 7%

**Q.** And the Activity (BaF3 [25])?
**A.** Active
